Data from ChEMBL document CHEMBL1156515.
The source made the active and inactive calls. No cut-off for these calls is given here.

Experiments:
HeLa [1] = test: Effect on AMPK activation in HeLa cells at 1 uM after 5 mins by immunoprecipitate kinase assay; type: cell-based
Outline: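 HeLa cells grown in Minimum Essential Eagle's Medium with 10% FBS, NEAA, penicillin and streptomycin. Cells were exposed for 5 min, with or without 1 h pretreatment with STO-609 (10 µg/ml). They were lysed in ice-cold NP-40 buffer, and AMPK activity was measured by immunoprecipitate kinase assay. Means ± SEM of duplicates, representative of 2 or more experiments.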

HeLa [2] = test: Effect on acetyl-CoA carboxylase phosphorylation in HeLa cells at 1 uM after 5 mins by densitometry; type: cell-based
Outline: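 HeLa cells grown in MEM with 10% FBS, NEAA and antibiotics. Cells were exposed for 5 min, with or without 1 h STO-609 (10 µg/ml) pretreatment, then lysed in NP-40 buffer. Lysates (10-30 µg protein) were Western blotted for phospho-ACC with ECL detection, and densitometry was given in arbitrary units. Means ± SEM of duplicates, representative of 2 or more experiments.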

Mus musculus [3] = species on record: Mus musculus; test: Effect on acetyl-CoA carboxylase phosphorylation in mouse embryonic fibroblasts expressing AMPK-alpha1+/+alpha2+/+ upto 300 uM by Western blot
Outline: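 MEFs from AMPKα1+/+/α2+/+ mice (DMEM, 10% FBS, NEAA, 1 mM pyruvate, antibiotics) given compound at graded concentrations up to 300 µM for 1 h. Lysates Western blotted for phospho- and total ACC, quantified by densitometry (arbitrary units). Means ± SEM of duplicates, representative of 2 or more experiments.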

Mus musculus [4] = species on record: Mus musculus; test: Effect on AMPK phosphorylation in LKB1-/- mouse longus muscle tissue at 100 uM by Western blot; type: tissue-based
Outline: (§1)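 Extensor digitorum longus from overnight-fasted LKB1+/+ or muscle-specific LKB1−/− mice, mounted and incubated 1 hr at 37°C in KRB (pH 7.4, 2 mM pyruvate, gassed 95% O2/5% CO2) with compound (stock in DMSO); controls 0.1% DMSO. Muscles snap-frozen; lysates Western blotted for pT172 AMPK and pACC.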

Mus musculus [5] = species on record: Mus musculus; test: Effect on acetyl-CoA carboxylase phosphorylation in wild type LKB1+/+ mouse longus muscle tissue at 100 uM by Western blot; type: tissue-based; outline: as §1
[6] = target: Serine/threonine-protein kinase pim-1 (Homo sapiens) (UniProt P11309); test: Inhibition of PIM1 at 10 uM
Outline: (§2)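 Single-concentration selectivity screen at 10 µM across a 76-protein-kinase panel, assayed per earlier methods. Duplicate assays; activity expressed as % of no-compound control ± standard deviation.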

HeLa [7] = test: Reduction of acetyl-CoA carboxylase phosphorylation in HeLa cells at 100 uM after 1 hr in presence of STO-609 by densitometry; type: cell-based
Outline: (§3)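 HeLa cells exposed to 100 µM compound for 1 hr, with or without a 1 hr pretreatment with STO-609 (10 µg/ml). Lysates Western blotted for phospho-ACC, quantified by densitometry in arbitrary units. Means ± SEM of duplicates; 2 or more experiments.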

HeLa [8] = test: Effect on AMPK phosphorylation in HeLa cells at 100 uM after 1 hr by immunoprecipitate kinase assay; type: cell-based
Outline: (§4)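 HeLa cells (MEM, 10% FBS, NEAA, penicillin/streptomycin) given 100 µM compound for 1 hr, with or without STO-609 (10 µg/ml) for 1 hr beforehand. Lysates in ice-cold NP-40 buffer; AMPK activity by immunoprecipitate kinase assay and Thr-172 phosphorylation by Western blot. Means ± SEM of duplicates, representative of 2 or more experiments.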

Hepatocyte = test: Effect on acetyl-CoA carboxylase phosphorylation in wild type AMPK expressing mouse AMPK-alpha1+/+alpha2+/+ primary hepatocytes upto 200 uM after 4 hrs by Western blot; type: cell-based
Outline: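 Primary hepatocytes from AMPKα1+/+α2+/+ mice exposed to compound concentrations up to 200 µM for 4 hr. Lysates immunoblotted with phosphospecific and total ACC antibodies.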

Mus musculus [9] = species on record: Mus musculus; test: Effect on AMPK phosphorylation in wild type LKB1+/+ mouse longus muscle tissue at 2 mM uM by Western blot; type: tissue-based
Outline: (§5)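 EDL muscle from fasted LKB1+/+ or muscle-LKB1−/− mice, incubated 1 hr at 37°C in KRB pH 7.4 with 2 mM pyruvate, gassed 95% O2/5% CO2, with 2 mM AICAR. Lysates immunoblotted with phospho-Thr172 AMPK and phospho-ACC antibodies; ECL bands quantified by CCD imaging.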

Mus musculus [10] = species on record: Mus musculus; test: Effect on acetyl-CoA carboxylase phosphorylation in LKB1-/-mouse longus muscle tissue at 2 mM uM by Western blot; type: tissue-based; outline: as §5
Rattus norvegicus [11] = species on record: Rattus norvegicus; test: Effect on interaction between rat GST fused AMPK glycogen binding domain and glycogen at 5 uM
Outline: (§6)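 β1 glycogen-binding domain (residues 65-182) fused to GST, expressed in E. coli BL21 and glutathione-purified. 2 µg incubated with bovine liver glycogen coupled to Sepharose in 50 mM Tris-HCl pH 7.5, 150 mM NaCl with compound. Load, supernatant and pellet anti-GST immunoblotted on infrared imager.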

Mus musculus [12] = species on record: Mus musculus; test: Increase in acetyl-CoA carboxylase phosphorylation in TAK1+/+ mouse embryonic fibroblast at 100 uM after 1 hr by densitometry
Outline: (§7)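 TAK1+/+ and TAK1−/− MEFs treated with 100 µM compound for 1 hr; lysates Western blotted and ACC phosphorylation quantified by densitometry in arbitrary units. Means ± SEM of duplicates, representative of 2 or more experiments.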

Mus musculus [13] = species on record: Mus musculus; test: Increase in acetyl-CoA carboxylase phosphorylation in TAK1-/- mouse embryonic fibroblast at 100 uM after 1 hr by densitometry; outline: as §7
[14] = target: Serine/threonine-protein kinase pim-3 (Homo sapiens) (UniProt Q86V86); test: Inhibition of PIM3 at 10 uM; outline: as §2
Mus musculus [15] = species on record: Mus musculus; test: Effect on acetyl-CoA carboxylase phosphorylation in mouse embryonic fibroblasts expressing AMPK-alpha1+/+alpha2+/+ at 100 uM after 15 mins by Western blot
HeLa [16] = test: Effect on AMPK phosphorylation in HeLa cells at 100 uM after 1 hr by immunoprecipitate kinase assay
HeLa [17] = test: Effect on acetyl-CoA carboxylase phosphorylation in HeLa cells at 100 uM after 1 hr by densitometry; type: cell-based; outline: as §3
HeLa [18] = test: Effect on AMPK activation in HeLa cells at 100 uM after 1 hr by immunoprecipitate kinase assay; type: cell-based; outline: as §4
HeLa [19] = test: Reduction of AMPK phosphorylation in HeLa cells at 100 uM after 1 hr in presence of STO-609 by immunoprecipitate kinase assay; type: cell-based; outline: as §4
[20] = target: 5'-AMP-activated protein kinase catalytic subunit alpha-1 (Rattus norvegicus) (UniProt P54645); test: Activation of rat AMPK alpha-1-alpha-2beta-1-gamma-1 kinase upto 5 uM in presence of saturating concentration of 200 uM AMP
[21] = target: 5'-AMP-activated protein kinase catalytic subunit alpha-1 (Rattus norvegicus) (UniProt P54645); test: Effect on GST fused rat AMPKalpha1 (1-333) kinase activation in presence of recombinant CaMKKbeta by Western blot
Outline: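 GST fusions of rat AMPKα1 kinase domain, with or without the autoinhibitory region, made in bacteria and glutathione-Sepharose purified. Pre-incubated with MgATP with or without recombinant human CaMKKβ to phosphorylate Thr-172. Activity then measured with or without 1 µM compound, or samples Western blotted with anti-GST and anti-pT172.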

HeLa [22] = test: Reduction of AMPK activation in HeLa cells at 100 uM after 1 hr in presence of STO-609 by immunoprecipitate kinase assay; type: cell-based; outline: as §4
Rattus norvegicus [23] = species on record: Rattus norvegicus; test: Protection against dephosphorylation of rat AMPK incubated with protein phosphatase 2Calpha at 1 uM in presence of magnesium
Outline: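 Purified rat liver AMPK incubated with recombinant protein phosphatase-2Cα (9 ng) plus 5 mM MgCl2 with or without 1 µM compound; remaining AMPK activity measured. Controls lacked Mg2+ or added 200 µM AMP.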

Rattus norvegicus [24] = species on record: Rattus norvegicus; test: Effect on GST fused rat AMPKalpha1 T172D mutant kinase
Mus musculus [25] = species on record: Mus musculus; test: Effect on acetyl-CoA carboxylase phosphorylation in wild type LKB1+/+ mouse longus muscle tissue at 2 mM uM by Western blot; type: tissue-based; outline: as §5
Rattus norvegicus [26] = species on record: Rattus norvegicus; test: Effect on interaction between rat GST fused AMPK glycogen binding domain and glycogen at 0.5 uM; outline: as §6
Mus musculus [27] = species on record: Mus musculus; test: Effect on AMPK phosphorylation in wild type LKB1+/+ mouse longus muscle tissue at 100 uM by Western blot; type: tissue-based; outline: as §1
Mus musculus [28] = species on record: Mus musculus; test: Effect on acetyl-CoA carboxylase phosphorylation in LKB1-/-mouse longus muscle tissue at 100 uM by Western blot; type: tissue-based; outline: as §1
Mus musculus [29] = species on record: Mus musculus; test: Effect on acetyl-CoA carboxylase phosphorylation in mouse embryonic fibroblasts expressing AMPK-alpha1+/+alpha2+/+ at 100 uM upto1 hrs by Western blot
Mus musculus [30] = species on record: Mus musculus; test: Effect on AMPK phosphorylation in LKB1-/- mouse longus muscle tissue at 2 mM uM by Western blot; type: tissue-based; outline: as §5
Mus musculus [31] = species on record: Mus musculus; test: Effect on acetyl-CoA carboxylase phosphorylation in mouse embryonic fibroblasts expressing AMPK-alpha1+/+alpha2+/+ upto 300 uM after 4 hrs by Western blot

Sequence of 5'-AMP-activated protein kinase catalytic subunit alpha-1 (Rattus norvegicus) (P54645 whole entry, the tested form may be a part): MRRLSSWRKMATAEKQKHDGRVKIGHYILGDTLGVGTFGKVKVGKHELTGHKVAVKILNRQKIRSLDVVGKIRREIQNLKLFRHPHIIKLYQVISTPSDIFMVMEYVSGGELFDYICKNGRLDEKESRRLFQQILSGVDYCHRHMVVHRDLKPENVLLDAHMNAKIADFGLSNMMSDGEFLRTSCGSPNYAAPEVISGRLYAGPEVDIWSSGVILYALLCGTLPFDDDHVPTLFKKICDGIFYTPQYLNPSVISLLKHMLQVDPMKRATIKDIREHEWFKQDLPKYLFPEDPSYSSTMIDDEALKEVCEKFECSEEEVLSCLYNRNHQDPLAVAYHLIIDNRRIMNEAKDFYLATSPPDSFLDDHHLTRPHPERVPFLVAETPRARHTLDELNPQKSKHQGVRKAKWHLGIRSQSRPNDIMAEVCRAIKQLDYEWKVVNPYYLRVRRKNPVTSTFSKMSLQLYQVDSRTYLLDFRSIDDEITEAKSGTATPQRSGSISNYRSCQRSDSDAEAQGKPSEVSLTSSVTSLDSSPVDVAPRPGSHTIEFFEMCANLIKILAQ
Sequence of Serine/threonine-protein kinase pim-1 (Homo sapiens) (P11309 whole entry, looked up): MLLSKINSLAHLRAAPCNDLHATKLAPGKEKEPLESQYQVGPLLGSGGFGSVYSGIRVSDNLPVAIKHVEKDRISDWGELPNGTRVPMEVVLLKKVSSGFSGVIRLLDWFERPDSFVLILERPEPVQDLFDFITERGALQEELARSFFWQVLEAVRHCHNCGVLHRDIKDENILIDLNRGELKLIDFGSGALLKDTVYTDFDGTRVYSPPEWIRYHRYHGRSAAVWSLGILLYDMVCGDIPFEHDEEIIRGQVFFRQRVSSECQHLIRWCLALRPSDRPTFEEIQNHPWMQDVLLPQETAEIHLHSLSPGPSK

CC(O)[C@]1(C)CC[C@H]([C@]2(C)CC[C@@H](C[C@H](O)[C@H](C)[C@H](O)[C@H](C)/C=C/C[C@@H](C)C[C@@H](C)/C(O)=C/C(=O)[C@@H](C)C[C@@H](C)C[C@H](C)CCC(=O)O)O2)O1 (single isomer, unassigned)
Activity (HeLa [1]): Active | Activity (HeLa [2]): Active

N#Cc1c(O)c2c(-c3ccc(-c4ccccc4O)cc3)csc2[nH]c1=O
Activity (Mus musculus [3]): Active | Activity (Mus musculus [4]): inactive | Activity (Mus musculus [5]): Active | inhibition [6]: > 50% | Activity (HeLa [7]): Active | Activity (HeLa [8]): Active | Activity (Hepatocyte): Active | Activity (Mus musculus [9]): Active | Activity (Mus musculus [10]): inactive | Activity (Rattus norvegicus [11]): inactive | Activity (Mus musculus [12]): Active | Activity (Mus musculus [13]): Active | inhibition [14]: > 50% | Activity (Mus musculus [15]): Active | Activity (HeLa [16]): Active | Activity (HeLa [17]): Active | Activity (HeLa [18]): Active | Activity (HeLa [19]): Active | Activity [20]: 1.4 | Activity [21]: inactive | Activity (HeLa [22]): Active | Activity (Rattus norvegicus [23]): Active | Activity (Rattus norvegicus [24]): inactive | Activity (Mus musculus [25]): Active | Activity (Rattus norvegicus [26]): inactive | Activity (Mus musculus [27]): Active | Activity (Mus musculus [28]): inactive | Activity (Mus musculus [29]): Active | Activity (Mus musculus [30]): inactive

NC(=O)c1ncn([C@@H]2O[C@H](COP(=O)(O)O)[C@@H](O)[C@H]2O)c1N
Activity (Mus musculus [31]): Active
